M1 agonist: activates the M1 muscarinic receptor. CHO-M1 cells, Fluo-4 calcium fluorescence, agonist mode; active compounds read high. B-score at 10 µM. 64,000 compounds, 3% hits. AID 626;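 active = fluorescence rise, raw or as B-score row- and column-corrected plate score, outside the 99.7% band of its plate's samples, either direction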
S1P1 ag pot: S1P1 (human) agonism or agonism potentiation; P21453; S1P1 CRE-bla cells, forskolin, beta-lactamase FRET, potentiator mode; S1P1 agonist co-added at EC20, 2 nM; 100% = saturating reference agonist, 0% = basal; activation, % at 9.5 µM; 56,000 compounds, 0.57% hits;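 active = activation above a cutoff set at the mean activation of all tested compounds plus 3 SD, cut at about 54% in these data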;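 also: forskolin at 4 µM as EC80 and the EC20 agonist is SEW2871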
M1 antagonist: M1 muscarinic receptor (rat) antagonism; CHO-M1 cells, Fluo-4 calcium, ACh EC80 antagonist mode; active compounds read low; B-score at 10 µM; 64,000 compounds, 3.4% hits;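 active = calcium fluorescence response, raw or row-and-column corrected B-score, differing from the plate sample mean either way at a set confidence level, mostly lower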
Target sequence (P08482 whole entry, looked up): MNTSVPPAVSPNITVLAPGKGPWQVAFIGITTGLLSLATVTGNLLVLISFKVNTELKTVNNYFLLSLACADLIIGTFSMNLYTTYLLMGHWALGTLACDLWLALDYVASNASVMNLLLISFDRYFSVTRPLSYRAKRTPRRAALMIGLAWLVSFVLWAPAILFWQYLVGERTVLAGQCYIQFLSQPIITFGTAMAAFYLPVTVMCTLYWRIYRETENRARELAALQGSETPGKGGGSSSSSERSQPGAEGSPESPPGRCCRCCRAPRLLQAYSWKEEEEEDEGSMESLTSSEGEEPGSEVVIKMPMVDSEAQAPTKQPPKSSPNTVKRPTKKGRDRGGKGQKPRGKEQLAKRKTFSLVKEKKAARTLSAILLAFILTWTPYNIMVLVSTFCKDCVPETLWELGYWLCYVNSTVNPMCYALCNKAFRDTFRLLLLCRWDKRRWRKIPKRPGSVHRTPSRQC
TNAP act mid DEA: activators of human TNAP at intermediate phosphate acceptor. P05186. purified TNAP, CDP-star luminescence, 100 mM DEA, 30 min; active compounds read high; scale: 0 levamisole-inhibited, 1 vehicle-only enzyme. activation factor at 20 µM. 64,000 tested, under 10 active;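 active = activation factor of at least 2 at 20 µM, relative to controls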
D1 allo mod: allosteric modulators of human D1 dopamine receptor; HEK293 D1, CRE-luciferase, dopamine EC30 potentiation; actives deviate in either direction; B-score at 10 µM; 58,000 compounds, 5.9% hits; P21728;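 active = luminescence count or its row- and column-corrected plate score outside the 99.7% band of the plate's sample wells, on either side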
S1P3 ag: S1P3 (human) receptor agonism; activation, % at 4.5 µM; S1P3 NFAT-BLA reporter cells, FRET ratio; relative to 1 µM S1P, basal subtracted; AID 373; Q99500; 60,000 compounds, 0.1% hits;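 active = activation above the screen-wide mean plus 3 SD, cut at about 4.5% in these data, passing the limit was not always enough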
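Benchmarks: high control 1 µM S1P / System: stable CHO line with human S1P3, Gα16, NFAT-BLA reporter / Dosing: single compound concentration, 4.5 µM final / Timing: 4 h compound at 37 °C, 2 h substrate at RT / Measured by: FRET β-lactamase substrate fluorescence, excitation 405 nm, 460/535 nm emission ratio, background-subtracted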
M1 agonist conf: rat M1 muscarinic agonism, confirmation; CHO-M1 cells, Fluo-4 calcium fluorescence, agonist mode; actives lie on both sides; 1,700 compounds, 19% hits; shares compounds with M1 agonist; AID 1488; fluorescence change (max-min) at 10 µM;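 active = fluorescence change differs from the solvent-only DMSO control mean at a set confidence level in both duplicate runs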;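 also: an EC20 dose of acetylcholine follows compound addition during the same imaging run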
M4 ag counter: rat M4 muscarinic agonism, M1 counter-screen; CHO M4/Gqi5 cells, Fluo-4 calcium fluorescence, agonist mode; actives lie on both sides; shares compounds with M1 agonist; 1,700 compounds, 9% hits; AID 1741; fluorescence change (max-min) at 10 µM;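 active = fluorescence change differing from the plate's solvent-only control wells at 99.7% confidence in both duplicates, whether higher or lower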
M1 antag confirm: M1 muscarinic receptor (rat) antagonism, confirmed | 1,700 compounds, 43% hits | shares compounds with M1 antagonist | CHO-M1 cells, Fluo-4 calcium, ACh EC80 antagonism; active compounds read low | calcium response (max-min fluorescence) at 10 µM;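 active = calcium response below the same-plate mean of wells given acetylcholine alone at its 80%-effect dose, minus 3 SD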
mGluR4 antag: acts on human mGluR4 in M1 antagonist selectivity test | shares compounds with M1 antagonist | CHO-mGluR4 calcium flux, Fluo-4 fluorescence, glutamate EC80; active compounds read low | fluorescence response (max-min) at 10 µM | 1,700 compounds, 0.9% hits | AID 678;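 active = fluorescence response below the plate's average for near-maximal glutamate wells, less 3 SD of those wells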;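 also: raw unnormalized fluorescence span taken in the window right after glutamate addition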
D1 mod confirm: D1 receptor (human) allosteric modulation, confirmed. shares compounds with D1 allo mod. HEK293 D1 CRE-luciferase, dopamine EC30 potentiation; active compounds read high. luminescence at 10 µM. 2,200 compounds, 88% hits. AID 642;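 active = luminescence in either of two replicates above the same-plate mean plus 3 SD of the low-dose dopamine control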
D1 ag no DA: D1 (human) signaling in absence of dopamine; shares compounds with D1 allo mod; HEK293 D1 CRE-luciferase, luminescence, no dopamine; active compounds read high; AID 646; 1,900 compounds, 0.8% hits; luminescence at 10 µM; in the data active = luminescence above about 3900
Isoprot counter: isoproterenol response counter-screen activity for D1 modulators; shares compounds with D1 allo mod; HEK293 D1 CRE-luciferase, isoproterenol EC30 counter-screen; active compounds read high; luminescence at 10 µM; 2,200 compounds, 63% hits;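 active = luminescence in either replicate above plate mean of wells with a partly effective reference agonist dose plus 3 SD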;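 also: isoproterenol raises cAMP through native beta-adrenoceptor Gs so signal bypasses D1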
Each line names hits and unclear results; the compound was inactive in the other large screens (follow-up assays come after a bar, where shown). Only some compounds are listed: those with a hit (about 11% of all), similar ones and a draw of the others.

COc1ccc(OC)c(NC(=O)c2ccc(NC(C)=O)cc2)c1	none
CCOC(=O)C(NC(=O)N1CCCCC1)(c1ccccc1)C(F)(F)F (stereo not given)	none
O=C(Nc1ccc(Cl)cc1)N1CCSCC1	M1 antagonist -2.3 (no result: S1P1 ag pot, S1P3 ag) | M1 antag confirm inactive | mGluR4 antag inactive
Cc1ccccc1Nc1nc(N)nc(CSc2nc3ccccc3c(=O)n2CCCO)n1	M1 agonist 4.1, D1 allo mod 3 | M1 agonist conf inconclusive | M4 ag counter inactive | D1 mod confirm 8640 | D1 ag no DA inactive | Isoprot counter 3524
CC(=O)c1sc2nc(-c3cccs3)cc(C(F)(F)F)c2c1N	M1 agonist 98, D1 allo mod 5.9 | M1 agonist conf 123 | M4 ag counter inactive | D1 mod confirm 12244 | D1 ag no DA inactive | Isoprot counter 3268
CCN(CC)CCOc1c(Br)ccc2c1sc1nc3n(c(=O)c12)CCC3	M1 antagonist -11.2, D1 allo mod 2.66 | M1 antag confirm 130 | mGluR4 antag inactive | D1 mod confirm 8312 | D1 ag no DA inactive | Isoprot counter inactive
COc1ccccc1N1CCN(Cc2ccc(OC)c(OC)c2OC)CC1	M1 agonist -2.6, M1 antagonist -6.3 | M1 agonist conf inactive | M4 ag counter inactive | M1 antag confirm inactive | mGluR4 antag inactive
CC(NC(=O)Nc1ccccc1)C(c1cccs1)N1CCN(C)CC1 (stereo not given)	none
CCSc1nc2cc(OC)c(OC)cc2c(=O)n1CC	M1 antagonist -3.09, D1 allo mod 11.2 | M1 antag confirm inactive | mGluR4 antag inactive | D1 mod confirm 13604 | D1 ag no DA inactive | Isoprot counter 3820
Cc1cc(C)c2nc(N3CCC(C(=O)N4CCCC4)CC3)sc2c1	M1 antagonist -8, D1 allo mod 3.51 | M1 antag confirm 233 | mGluR4 antag inactive | D1 mod confirm inactive | D1 ag no DA inactive | Isoprot counter inactive
CCCCNC(=O)OC1CCS(=O)(=O)C1 (stereo not given)	none
CCOc1ccc(CNC(=O)C(CC)n2nc(C)n3c(cc4occc43)c2=O)cc1OC (stereo not given)	none (no result: D1 allo mod)
CCn1cnc2sc(C(=O)N(Cc3ccc(N(C)C)cc3)Cc3ccco3)c(C)c2c1=O	M1 agonist 12, D1 allo mod 4.9 | M1 agonist conf inactive | M4 ag counter inconclusive | D1 mod confirm 12360 | Isoprot counter 3104
O=C(CN1CCOCC1)OCCCC1CCCCC1	M1 antagonist -3.9 (no result: D1 allo mod) | M1 antag confirm inactive | mGluR4 antag inactive
CCOC(=O)c1cnc(-c2ccccc2)nc1N	M1 antagonist -2.2 | M1 antag confirm inactive | mGluR4 antag inactive
CC(C(=O)NCc1ccc2c(c1)OCO2)N1c2cccc3cccc(c23)S1(=O)=O (stereo not given)	none
CCN(CC)CCCN1C(=O)c2oc3ccccc3c(=O)c2C1c1cc(OC)ccc1OC (stereo not given)	M1 antagonist -1.9 | M1 antag confirm inactive | mGluR4 antag inactive
O=C(c1ccc(Br)o1)N1CCN=C1SCc1cccnc1	none
CCOC(=O)c1oc2ccc(Br)cc2c1NC(=O)CN1CCN(C)CC1	M1 antagonist -2.91, D1 allo mod 5.74 | M1 antag confirm 450 | mGluR4 antag inactive | D1 mod confirm 5896 | D1 ag no DA inactive | Isoprot counter inactive
COc1cccc(C(c2nnnn2Cc2ccccc2)N2CCN(C(=O)c3ccco3)CC2)c1OC (stereo not given)	M1 agonist -2.3, M1 antagonist -11 | M1 agonist conf inactive | M4 ag counter inactive | M1 antag confirm inactive | mGluR4 antag inactive
COc1ccc(C2CC(c3cc(OC)ccc3OC)n3nnnc3N2)cc1 (stereo not given)	M1 antagonist -17.1, D1 allo mod 2.7 | M1 antag confirm inactive | mGluR4 antag inactive | D1 mod confirm 9576 | D1 ag no DA inactive | Isoprot counter inactive
CC1=C2C(CCS2(=O)=O)CC2(C1)C(=O)OC(C)(C)OC2=O (stereo not given)	none
COc1ccc(CCN2C(=O)CC(Sc3ncccc3C(=O)O)C2=O)cc1OC (stereo not given)	M1 antagonist -2.4 (no result: S1P1 ag pot, S1P3 ag) | M1 antag confirm inactive | mGluR4 antag inactive
COC(=O)c1cc2ccsc2n1Cc1cc(=O)n2ccccc2n1	M1 agonist -1.8, M1 antagonist -7.4 (no result: D1 allo mod) | M1 agonist conf inactive | M4 ag counter inactive | M1 antag confirm 28 | mGluR4 antag inactive
COC(=O)C(O)(CC(=O)Nc1cccc(SC)c1)C(F)(F)F (stereo not given)	none
Nc1c(C(=O)OCC2CCCO2)c2nc3ccccc3nc2n1-c1ccc2c(c1)OCCO2 (stereo not given)	M1 agonist 5.9, D1 allo mod 5.1 | M1 agonist conf inactive | M4 ag counter inconclusive | D1 mod confirm inactive | Isoprot counter inactive
CCOC(=O)/C(C(N)=NCCO)=C(/O)c1ccccc1	none (no result: S1P1 ag pot)
CCCCCCSC1=C(C#N)C(c2ccc(O)cc2)CC(=O)N1 (stereo not given)	none
Cc1cc(-c2nnc3sc(C4CCCCC4)nn23)n[nH]1	M1 antagonist -0.135, D1 allo mod 7.81 | M1 antag confirm inactive | mGluR4 antag inactive | D1 mod confirm 14928 | Isoprot counter 3496
COC(=O)c1ccccc1COn1c(=O)c(C)[n+]([O-])c2ccccc21	none
COc1cccc(-c2cc(C(F)(F)F)nc(N3CCCCC3)n2)c1	none (no result: M1 agonist, S1P1 ag pot, M1 antagonist, D1 allo mod, S1P3 ag)
CN1CCN(CC(=O)n2c3c(c4ccccc42)CCCC3)CC1	M1 antagonist -2.9 | M1 antag confirm 457 | mGluR4 antag inactive
CSC1=NCCN1C(=O)COc1ccccc1	none
O=C(COc1ccccc1F)Nc1ccc(S(=O)(=O)NCc2ccco2)cc1	none
COc1cc(NC(=O)NCc2ccncc2)cc(OC)c1OC	none
CCN1CCc2c(C#N)c(N3CCOCC3)nc(NCc3ccccc3)c2C1	M1 antagonist -2.2 | M1 antag confirm inactive | mGluR4 antag inactive
COc1cccc(C(=O)Nc2cccc(NC(C)=O)c2)c1	none
CCOc1cc(C(=O)OCC(=O)NCc2ccco2)cc(OCC)c1OCC	none
Cc1nc(NC2=NCN(CCc3ccccc3)CN2)nc2c(C)cccc12	none

Assay outcomes as filed in PubChem BioAssay.
